Laboratory results published in ChEMBL document CHEMBL1799922, “Synthesis and antimycobacterial activity of prodrugs of indeno[2,1-c]quinoline derivatives” (Eur J Med Chem, 2011).
Values after ≈ are worked out from the molar mass of the structure shown. Active and inactive are the calls of the source. The rule behind the calls is not given here.

Key:
[1] = system: Mycobacterium tuberculosis; test: Antimicrobial activity against Mycobacterium tuberculosis H37Rv ATCC 27294 after 16 to 24 hrs by microplate alamar blue assay; assay type: functional
Method in brief: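 M. tuberculosis H37Rv inoculum 2×10^5 cfu/mL (100 µL) added to twofold dilutions in Middlebrook 7H12 medium; final test range 128 µM to 0.5 µM from 12.8 mM DMSO stocks. Incubated 37 °C; day 7 Tween 80 plus Alamar Blue added, further 16-24 h at 37 °C. Fluorescence ex 530/em 590 nm; MIC = lowest concentration giving >90% fluorescence reduction versus replicate bacteria-only controls. Rifampin, isoniazid controls.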

Serum = test: Stability of the compound in 80% human blood serum assessed as hydrolysis to 2-bromo-6-(1H-imidazol-1-yl)-7H-indeno[2,1-c]quinolin-7-one oxime at 1 mg after 24 hrs at 37 degC by LC-MS analysis; assay type: ADME, cell-free; set-up: scale not given: the % may be the effect or the level left
Method in brief: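 Enzymatic hydrolysis: 1 mg prodrug dissolved in 1 mL ethanol, then 200 µL preheated human blood serum diluted to 80% with 0.16 M phosphate buffer (pH 7.4) was added. Samples were kept at 37 °C (24 h) and centrifuged 10 min at 10,000 rpm. Remaining prodrug in the supernatant was monitored by TLC and LC-MS. t1/2 is the time to 50% hydrolysis.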

[2] = Selectivity index, ratio CC50 for human U937 cells to MIC for Mycobacterium tuberculosis H37Rv ATCC 27294; assay type: functional, U-937
[3] = Octanol-water partition coefficient, log P of the compound at pH 7.4 at room temperature by UV spectrophotometric analysis; assay type: physicochemical
Method in brief: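 Shake-flask method at room temperature: 1-octanol and phosphate buffer (pH 7.4) were pre-saturated by shaking for 24 h. Compound at 10^-4 M in equal volumes of both phases was shaken vigorously for 1 h, left to stand 15 min, then centrifuged 10 min at 10,000 rpm. UV absorbance of each phase was read at 280 nm against blanks, and P was taken as the octanol/water absorbance ratio.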

[4] = Cytotoxicity against human U937 cells assessed as cell viability at 1.25 ug/ml after 72 hrs by MTT assay; assay type: cell-based, U-937; conditions: read-out: Activity
Method in brief: (§1)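 U937 human monocytic cells plated at 1 × 10^5 cells/mL and allowed to adhere for 1 h at 37 °C in 5% CO2. Non-adherent cells were washed off with RPMI 1640. Adherent cells were exposed to compound in triplicate, with medium alone as the live control and 3% Tween 20 as the dead control. MTT (5 mg/mL in PBS) was then added for 3 h at 37 °C. Formazan was dissolved in 0.4 M HCl/isopropanol and absorbance read at 600 nm. Results are expressed as % cell viability.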

[5] = Cytotoxicity against human U937 cells assessed as cell viability at 20 ug/ml after 72 hrs by MTT assay; assay type: cell-based, U-937; conditions: read-out: Activity; method in brief: as §1
[6] = Cytotoxicity against human U937 cells assessed as cell viability at 5 ug/ml after 72 hrs by MTT assay; assay type: cell-based, U-937; conditions: read-out: Activity; method in brief: as §1
[7] = Cytotoxicity against human U937 cells assessed as cell viability at 10 ug/ml after 72 hrs by MTT assay; assay type: cell-based, U-937; conditions: read-out: Activity; method in brief: as §1
[8] = Stability of the compound in 10% aqueous ammonia buffer at pH 8 assessed as hydrolysis to 2-bromo-6-(1H-imidazol-1-yl)-7H-indeno[2,1-c]quinolin-7-one oxime at 1 mg at 37 degC by LC-MS analysis; assay type: physicochemical; set-up: scale not given: the % may be the effect or the level left
Method in brief: (§2)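 Chemical hydrolysis: 1 mg prodrug dissolved in 1 mL of 10% aqueous ammonia in methanol (pH 8) and held in a thermostatted water bath at 37 °C, up to 24 h. Conversion to the parent oxime was followed by TLC and LC-MS. t1/2 is the time to 50% hydrolysis.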

[9] = Half life in 10% aqueous ammonia buffer at pH 8 assessed as hydrolysis to 2-bromo-6-(1H-imidazol-1-yl)-7H-indeno[2,1-c]quinolin-7-one oxime at 37 degC by LC-MS analysis; assay type: physicochemical; method in brief: as §2

Structure (SMILES)	MIC [1]	Activity (Serum)	Selectivity Index [2]	logD [3]	viability at 72 h, 1.25 ug/ml [4]	viability at 72 h, 20 ug/ml [5]	viability at 72 h, 5 ug/ml [6]	viability at 72 h, 10 ug/ml [7]	Activity [8]	half-life [9]
CCCCCCCCCCCC(=O)O/N=C1\c2ccccc2-c2c1c(N1CCN(c3ccccn3)CC1)nc1ccc(Br)cc21	inactive									
CN(C)C(=O)O/N=C1\c2ccccc2-c2c1c(-n1ccnc1)nc1ccc(Br)cc21	0.27 µg/mL (≈ 0.584 µM)	Not Active	49	1.1	77%	50%	82%	61%	Not Active	
CSCC[C@H](NC(=O)OC(C)(C)C)C(=O)O/N=C1\c2ccccc2-c2c1c(N1CCN(c3ccccn3)CC1)nc1ccc(Br)cc21	inactive									
CC(C)(C)OC(=O)N1CCC[C@H]1C(=O)O/N=C1\c2ccccc2-c2c1c(N1CCN(c3ccccn3)CC1)nc1ccc(Br)cc21	1.53 µg/mL (≈ 2.24 µM)	13%	>26	2.3	86%	69%	75%	61%	95%	24 h
CCC(=O)O/N=C1\c2ccccc2-c2c1c(N1CCN(c3ccccn3)CC1)nc1ccc(Br)cc21	3.13 µg/mL (≈ 5.77 µM)	13%	>13	2.7	83%	83%	88%	81%	95%	144 h
O=C(/C=C/c1ccco1)O/N=C1\c2ccccc2-c2c1c(N1CCN(c3ccccn3)CC1)nc1ccc(Br)cc21	6 µg/mL (≈ 9.89 µM)	Not Active		1.4	100%			85%	95%	96 h
CCCC(=O)O/N=C1\c2ccccc2-c2c1c(N1CCN(c3ccccn3)CC1)nc1ccc(Br)cc21	inactive									
CC(=O)O/N=C1\c2ccccc2-c2c1c(N1CCN(c3ccccn3)CC1)nc1ccc(Br)cc21	inactive									
O/N=C1\c2ccccc2-c2c1c(-n1ccnc1)nc1ccc(Br)cc21	< 0.39 µg/mL		>5	0.2	100%	77%	91%	77%		
CN(C)C(=O)OC1(C)c2ccccc2-c2c1c(-n1ccnc1)nc1ccc(Br)cc21 (stereo not drawn)	6 µg/mL (≈ 12.9 µM)	Not Active		1.9	63%			69%	Not Active	
CCCCCCC(=O)OC1(C)c2ccccc2-c2c1c(-n1ccnc1)nc1ccc(Br)cc21 (stereo not drawn)	0.42 µg/mL (≈ 0.833 µM)	Not Active	40.2	1.7	85%	54%	83%	68%	86%	312 h
CCCCCCCCC(=O)OC1(C)c2ccccc2-c2c1c(-n1ccnc1)nc1ccc(Br)cc21 (stereo not drawn)	1.56 µg/mL (≈ 2.93 µM)	Not Active	11.4	1.6	86%	50%	75%	71%	90%	288 h
CC(=O)OC1(C)c2ccccc2-c2c1c(-n1ccnc1)nc1ccc(Br)cc21 (stereo not drawn)	1.88 µg/mL (≈ 4.33 µM)	Not Active	7.5	2.7	94%	35%	90%	63%	90%	240 h
O=C(CNC(=O)OCC1c2ccccc2-c2ccccc21)O/N=C1\c2ccccc2-c2c1c(N1CCN(c3ccccn3)CC1)nc1ccc(Br)cc21	6 µg/mL (≈ 7.84 µM)	29%		1.4	68%			73%	90%	36 h
CN(C)C(=O)O/N=C1\c2ccccc2-c2c1c(N1CCN(c3ccccn3)CC1)nc1ccc(Br)cc21	1.56 µg/mL (≈ 2.8 µM)	Not Active	88	2.3	100%	47%	100%	68%	Not Active	
CCCCCC(=O)O/N=C1\c2ccccc2-c2c1c(N1CCN(c3ccccn3)CC1)nc1ccc(Br)cc21	3.16 µg/mL (≈ 5.41 µM)	5%	>13	2.1	96%	87%	86%	85%	95%	576 h
CCCCCCCCC(=O)O/N=C1\c2ccccc2-c2c1c(N1CCN(c3ccccn3)CC1)nc1ccc(Br)cc21	inactive									

Structure (SMILES)	MIC [1]	Activity (Serum)	Selectivity Index [2]	logD [3]	viability at 72 h, 1.25 ug/ml [4]	viability at 72 h, 20 ug/ml [5]	viability at 72 h, 5 ug/ml [6]	viability at 72 h, 10 ug/ml [7]	Activity [8]	half-life [9]
CCCCCCC(=O)O/N=C1\c2ccccc2-c2c1c(N1CCN(c3ccccn3)CC1)nc1ccc(Br)cc21	inactive									
CCCCC(=O)O/N=C1\c2ccccc2-c2c1c(N1CCN(c3ccccn3)CC1)nc1ccc(Br)cc21	inactive									
O/N=C1\c2ccccc2-c2c1c(N1CCN(c3ccccn3)CC1)nc1ccc(Br)cc21	6.25 µg/mL (≈ 12.9 µM)		71	3.3	100%	49%	100%	56%		
CCCCCC(=O)OC1(C)c2ccccc2-c2c1c(-n1ccnc1)nc1ccc(Br)cc21 (stereo not drawn)	1.6 µg/mL (≈ 3.26 µM)	Not Active	6.1	1.4	85%	15%	77%	54%	90%	288 h
O=C(O/N=C1\c2ccccc2-c2c1c(N1CCN(c3ccccn3)CC1)nc1ccc(Br)cc21)C1CC1	inactive									
CCCC(=O)OC1(C)c2ccccc2-c2c1c(-n1ccnc1)nc1ccc(Br)cc21 (stereo not drawn)	inactive									
CCCCCCCCCC(=O)O/N=C1\c2ccccc2-c2c1c(N1CCN(c3ccccn3)CC1)nc1ccc(Br)cc21	inactive									
CCC(=O)OC1(C)c2ccccc2-c2c1c(-n1ccnc1)nc1ccc(Br)cc21 (stereo not drawn)	inactive									
COc1nc2ccc(Br)cc2cc1[C@@H](c1ccccc1)[C@@](O)(CCN(C)C)c1cccc2ccccc12 [BEDAQUILINE]	0.06 µg/mL (≈ 0.108 µM)									
CC(C)(C)OC(=O)NC1(C(=O)O/N=C2\c3ccccc3-c3c2c(N2CCN(c4ccccn4)CC2)nc2ccc(Br)cc32)CCCC1	inactive									
CC(C)C[C@H](NC(=O)OC(C)(C)C)C(=O)O/N=C1\c2ccccc2-c2c1c(N1CCN(c3ccccn3)CC1)nc1ccc(Br)cc21	inactive									
CC1(O)c2ccccc2-c2c1c(-n1ccnc1)nc1ccc(Br)cc21 (stereo not drawn)	0.78 µg/mL (≈ 1.99 µM)		4.3	1.7	93%	37%	64%	64%		
CCCCCCCCCCCCCCC(=O)OC1(C)c2ccccc2-c2c1c(-n1ccnc1)nc1ccc(Br)cc21 (stereo not drawn)	inactive									
CCCCCCCCCCCCCC(=O)O/N=C1\c2ccccc2-c2c1c(-n1ccnc1)nc1ccc(Br)cc21	inactive									
CCCCCCCCCCCCCC(=O)OC1(C)c2ccccc2-c2c1c(-n1ccnc1)nc1ccc(Br)cc21 (stereo not drawn)	inactive									
CC(C)C[C@H](NC(=O)OCC1c2ccccc2-c2ccccc21)C(=O)O/N=C1\c2ccccc2-c2c1c(N1CCN(c3ccccn3)CC1)nc1ccc(Br)cc21	inactive									
CCCCCCCCCCCCCCC(=O)O/N=C1\c2ccccc2-c2c1c(N1CCN(c3ccccn3)CC1)nc1ccc(Br)cc21	inactive									
